Assay: Toxicity liver stage against HepG2, at 10uM
Format: cell-based
Design: test concentration 10 uM, cell line HepG2-A16-CD81EGFP
Settings: human, HepG2-A16-CD81EGFP cells; read-out: INHIBITION
Procedure, shortened: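 Uninfected HepG2-A16-CD81EGFP cells, 3 × 10^3 per well, 1536-well, plated on prespotted compound at 10 μM final, parasite-free screening media added to match infected plates; puromycin 10 μM positive, DMSO 0.5% negative; run in parallel with 48 h PbLuc assay at 37 °C, 5% CO2; viability by CellTiter-Glo luminescence, normalized to controls.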

Row | Compound | cytotoxicity at 10 µM
1 | CN1CC(=O)c2sc(NCCc3ccccc3)nc2C1 | -11%
2 | OC(COCc1ccccc1Cl)CN1CCC(c2ccn[nH]2)CC1 (stereo not drawn) | -15.1%
3 | O=C(NCc1nnnn1-c1ccccc1)c1ccc(C2CCCO2)s1 (stereo not drawn) | 0.363%
4 | CSCCNC(=O)c1coc(COc2ccc(F)cc2)n1 | 1.75%
5 | Cc1nnc([C@]23COC[C@H]2CN(Cc2cccs2)C3)o1 | -3.34%
6 | CC(=O)N1CCC(c2noc(C3CCC(=O)N3)n2)CC1 (stereo not drawn) | 1.64%
7 | CCS(=O)(=O)Nc1cnn(Cc2cccc(F)c2)c1 | -1%
8 | COCCOc1ccc(NC(=O)N(CCCO)CC(C)(C)C)cn1 | -7.85%
9 | COc1ccc(C(C)N2CCC(CNC(C)=O)CC2)cc1Cl (stereo not drawn) | -51.5%
10 | CCc1ccc(C(C)NC(=O)CCc2nc(-c3nnc[nH]3)no2)cc1 (stereo not drawn) | -1.98%
11 | Cn1nnc2cc(C(=O)NS(=O)(=O)c3cccc(C#N)c3)ccc21 | -6.29%
12 | Cc1cc(C)c2c(c1)C(NC(=O)CSCC(N)=O)CCO2 (stereo not drawn) | -6.94%
13 | Cc1ccc2c(n1)N(C)CCN(C(=O)NC(C)C)C2 | -3.38%
14 | Cc1nn(C)c(Cl)c1C1CCCN1CC(=O)NC1CCCCC1 (stereo not drawn) | 7.09%
15 | Cc1cc(C(=O)N2CCC(Nc3cccnc3)CC2)c(C)s1 | -141%
16 | CC(=O)N1CCN(C(=O)NCCc2ccc(Cl)s2)CC1 | -11.6%
17 | CC(=O)NC(C)(C)C(=O)Nc1ncc(Cc2ccc(C)c(F)c2)s1 | 0.987%
18 | Cc1csc(N2CCCN(C(=O)C3(C#N)CCCCC3)CC2)n1 | -2.45%
19 | CN(C)C(=O)CN1C[C@H]2CC[C@@H](C1)N(Cc1ccc3nsnc3c1)C2 | 2.3%
20 | CC(C(=O)NCc1ccc(N2CCCCCC2)nc1)n1cncn1 (stereo not drawn) | -11.2%
21 | CC(C)N1CCn2c(nc3cc(C(N)=O)ccc32)C1 | -11.3%

Row | Compound | cytotoxicity at 10 µM
22 | Cc1cc(-n2cccn2)ccc1CN1CCC(O)(CN2CCCCC2)C1 (stereo not drawn) | 6.2%
23 | OC[C@@H]1[C@@H](c2ccccc2)CN2CCN(c3ccccn3)C[C@H]12 | -0.53%
24 | CC[C@@H]1C[C@H](C(F)(F)F)n2nc(C3CCN(S(=O)(=O)CC)CC3)cc2N1 | -28.2%
25 | CNC(=O)[C@@H]1CCO[C@@H]2CCN(C3CCOCC3)C[C@@H]21 | 6.67%
26 | CC(C)c1ccc2c(c1)CCCN2C(=O)CN(C)S(C)(=O)=O | 3.78%
27 | CN(C)c1cc(C(=O)NCC2(c3ccc(F)cc3)CC2)ccn1 | 8.59%
28 | O=C1CCC2(CCCN(C(=O)c3ccoc3)C2)CN1CCc1c[nH]cn1 (stereo not drawn) | 4.54%
29 | CCC(C(=O)NC1CCCCC1)n1cccc(OC)c1=O (stereo not drawn) | -2.23%
30 | N#Cc1cc(S(N)(=O)=O)ccc1NC1CCc2ccc(F)cc21 (stereo not drawn) | 8.08%
31 | CCCC(=O)NC1CCCN(C(=O)c2ccc(C)nc2)C1 (stereo not drawn) | 17.5%
32 | O=C(CCSc1ccccc1F)NS(=O)(=O)c1ccc2c(c1)OCCO2 | -0.841%
33 | CCC(=O)Nc1ccc(F)cc1OC | -26.1%
34 | Fc1ccccc1C1(CNC2CCOC3(CCOCC3)C2)CCCC1 (stereo not drawn) | -1.53%
35 | COc1ccc(-n2cc3[nH]c(=O)n(Cc4cccc(F)c4)n3c2=O)cc1 | 14.8%
36 | O=C(NCc1ccccc1)N1C[C@@H]2C[C@H](C(=O)N3CCCC3)[C@H](C1)O2 | 8.46%
37 | O=C(NC1CCC(N2C(=O)CCC2=O)CC1)c1c[nH]c2ccccc12 (stereo not drawn) | -2.06%
38 | Cc1nn(C)c(C)c1C1CCCN1C(=O)c1cnc2onc(C)c2c1 (stereo not drawn) | -8.48%
39 | Cc1cc(C[C@@H]2CCC[C@H]2NCc2ccccc2C)on1 | -5.28%
40 | C[C@@H](O)CNC(=O)c1nc(Cc2c(Cl)cccc2Cl)no1 | 0.483%
41 | CCc1nccn1CCC(=O)N1CCCC1c1cncc(NC)n1 (stereo not drawn) | 3.53%
42 | CNC(=O)c1cc2c(nc1NCC1CC1)CCN(S(C)(=O)=O)CC2 | 5.57%

Row | Compound | cytotoxicity at 10 µM
43 | CC(=O)Nc1nccn1Cc1ccccc1Cl | -8.1%
44 | Cc1cc(CNc2ccccc2Cl)no1 | -7.77%
45 | CS(=O)(=O)c1ccc(NC(=O)NC2(c3cccc(F)c3)CC2)cc1 | 2.93%
46 | Cc1cc(N2CCN(C(=O)C(C)n3ccnc3C(C)C)CC2)cc(C)n1 (stereo not drawn) | -3.59%
47 | COCCNCc1cc2ccc(C)c(C)c2[nH]c1=O | 5.13%
48 | COc1ccc(-c2c(C)nn3c(=N)c(C#N)n[nH]c23)cc1 | -8.26%
49 | Cc1cccc(CN2CCOCC2c2[nH]ncc2C)n1 (stereo not drawn) | 6.91%
50 | O=C(CCc1ccncc1)N1CCc2cc(Cl)cc(Cl)c2C1 | -24.3%
51 | C=C(C)COc1ccccc1CN1CCCC(C(=O)NCCCO)C1 (stereo not drawn) | 7.36%
52 | CNC(=O)C(C)(C)CNC(=O)Nc1cc(C)ccn1 | 11.7%
53 | Cc1ccc2c(n1)N(CCn1cccn1)CCN(S(C)(=O)=O)C2 | 13.5%
54 | CC(C)c1cnc(CN2C(=O)CC3(CCSC3)C2=O)o1 (stereo not drawn) | 17.2%
55 | CCOc1cccc(CNC(=O)c2cnn(CC)c2C(F)(F)F)c1 | 11.7%
56 | CCC(CC)c1cc(CNC(=O)N2CCN(CC)CC2)on1 | -3.26%
57 | Cc1cccc(C(C)CNS(=O)(=O)CCCC#N)c1 (stereo not drawn) | -2.17%
58 | COc1ccc(OC)c(C(C)Nc2ncnc3c2NC(=O)CN3)c1 (stereo not drawn) | 10.6%
59 | CCc1ccc(OCC(=O)N2CCN(CC)CC2)cc1 | 6.15%
60 | Cc1nc2ccccn2c1CN1C[C@@H](CN(C)CCO)[C@@H](CO)C1 | -11.4%
61 | Cc1ncncc1C(=O)N1CCOC(C)(C(=O)NC2CCCC2)C1 (stereo not drawn) | -36.4%
62 | COc1ccc(CN2CCOC[C@H](OCCC(C)C)C2)cc1 | -4.04%
63 | CS(=O)(=O)N1CCC2(CCCN(CCCc3ccccc3)C2=O)C1 (stereo not drawn) | 2.46%

Row | Compound | cytotoxicity at 10 µM
64 | Cn1cc(-c2cnc(N3CCCC3)nc2)cc1C(=O)O | -16.3%
65 | COCCN(C)C[C@@H]1CN(C(=O)c2sc3ccccc3c2C)C[C@@H]1CO | -7.13%
66 | CCC(C)(CC(=O)OC)NC(=O)c1cccc(F)c1F (stereo not drawn) | -4.13%
67 | O=C(NCC1(c2ccc(F)cc2)CCC1)N1CCC2(CCOCC2)C1 | 3.73%
68 | COc1cc(CN2CCCC2)ccc1Oc1ccc2c(c1)CC(CN)O2 (stereo not drawn) | -7.79%
69 | CCOC1COC2(CCN(C(=O)c3cccc(C)n3)CC2)C1 (stereo not drawn) | 6.24%
70 | Cc1ccc(C(C)NC(=O)N2CCN(C(=O)CC(F)(F)F)CC2)o1 (stereo not drawn) | 43.3%
71 | CNC(=O)c1ccc(CNc2ccncc2Cl)cc1 | 17.7%
72 | CNC(=O)c1cnc2c(C)csc2c1 | -22.3%
73 | COc1cc(CNC(=O)c2csc(Br)c2)ccn1 | -5.76%
74 | CC(C)C(=O)N(C)Cc1nc(N2CCCC2)ncc1-c1ccncc1 | 6.54%
75 | CN(C)CCOCC1CN(C(=O)c2ccsc2)Cc2ccnn2C1 (stereo not drawn) | -0.0653%
76 | CC1CCCN(Cc2csc(-c3ncccn3)n2)CC1 (stereo not drawn) | 2.73%
77 | CN(CC1CCN(c2ccccc2)C1)c1ccc(Cn2ccnc2)cn1 (stereo not drawn) | -142%
78 | COc1ccc(O[C@H]2COCCN(C(=O)c3ccno3)C2)cc1 | -2.41%
79 | CCCN(CC(=O)NC)C(=O)c1ccc(-c2nc(C)cs2)cc1 | -20.8%
80 | CN(C)CCCN(Cc1ccco1)Cc1ccnn1C1CCCCO1 (stereo not drawn) | -2.52%
81 | CN(C)CC(=O)N1CCc2ncnc(-c3ccsc3)c2CC1 | -12.3%
82 | COCCN1CCC(NCc2ccc(C#N)cc2)C1 (stereo not drawn) | -9.34%
83 | Cc1cc(NC(=O)C(C)Cn2cncn2)no1 (stereo not drawn) | -5.18%

From ChEMBL document CHEMBL4513216, “Probing the Open Global Health Chemical Diversity Library for Multistage-Active Starting Points for Next-Generation Antimalarials” (ACS Infect Dis, 2020)
